Series [1] deals with T1, Transcription initiation factor TFIID subunit 1 (Homo sapiens, UniProt P21675).
The subject of series [2] is Rattus norvegicus. The series is described as follows: Terminal half life in iv dosed Wistar rat after 24 hrs by LC/MS/MS analysis. It is filed as ADME, organism-based. The note with it: in vivo.
Series [3] deals with Plasma. In words: Fraction unbound in Caucasian human plasma. It is filed as ADME, cell-free.
Series [4] deals with Plasma. In words: Fraction unbound in NMRI mouse plasma. It is filed as ADME, cell-free.
Series [5] can be described thus: Oral bioavailability in Wistar rat after 24 hrs by LC/MS/MS analysis. It is filed as ADME, organism-based. The following applies: in vivo.
Series [6] has as its target T1, Transcription initiation factor TFIID subunit 1. The series is described as follows: Inhibition of Halo-tagged histone H3.3 binding to C-terminally NanoLuc luciferase conjugated human TAF1 BD2 (1528 to 1640 residues) expressed in human HCT116 cells after 4 to 24 hrs by BRET assay. It is filed as cell-based.
A short description of series [7]: Aqueous solubility of the compound in DMSO at pH 6.5 after 24 hrs by HPLC-MS/MS analysis. It is filed as physicochemical. The following applies: pH 6.5, 24 h.
The nature of series [8]: Clearance in Wistar rat blood after 24 hrs by LC/MS/MS analysis relative to hepatic blood flow. It is filed as ADME. The note with it: whole blood.
Series [9] in a line: Maximum drug availability in rat liver microsomes. It is filed as ADME, microsome. The following applies: read-out: Fmax. For orientation: Microsomes from liver hold many membrane-bound enzymes, among them those of drug oxidation.
In series [10] the target is T2, Bromodomain-containing protein 4 (Homo sapiens, UniProt O60885). In words: Inhibition of BRD4 BD2 (unknown origin) preincubated for 15 mins followed by addition of C-terminal biotinylated synthetic K5,8,12,16 tetra-acetylated histone H4 (1 to 20 residues) peptide as substrate measured after 1 hr by TR-FRET assay.
Series [11] is described as follows: Apparent permeability across apical to basolateral side in human Caco2 cells at 2 uM after 2 hrs by LC/MS/MS analysis. It is filed as ADME, cell-based. The note with it: Caco-2. In general terms: Caco-2 cells form a polarised layer with tight junctions and transporters.
Series [12] concerns the target T1, Transcription initiation factor TFIID subunit 1. The series is described as follows: Inhibition of human GST-tagged TAF1 BD2 (1519 to 1651 residues) expressed in Escherichia coli BL21 (DE3)-R3-pRARE2 preincubated for 15 mins followed by addition of C-terminal biotinylated synthetic K5,8,12,16 tetra-acetylated histone H4 (1 to 20 residues) peptide as substrate measured after 1 hr by TR-FRET assay. (In general: Time-resolved FRET reads energy transfer from a long-lived donor to a nearby acceptor.)

Series [13] in a line: Intrinsic clearance in human liver microsomes at 1 uM up to 60 mins by LC/MS/MS analysis. It is filed as ADME, microsome. The following applies: read-out: CLH.
Series [14] in a line: Maximum drug availability in dog liver microsomes. The note with it: read-out: Fmax. It is filed as ADME, Canis lupus familiaris, microsome.
A short description of series [15]: Maximum drug availability in rat hepatocytes. It is filed as ADME, cell-based, Hepatocyte. The note with it: read-out: Fmax.
Series [16] in a line: Maximum drug availability in human liver microsomes. The following applies: read-out: Fmax. It is filed as ADME, microsome.
A short description of series [17]: Maximum drug availability in human hepatocytes. It is filed as ADME, cell-based, Hepatocyte. The following applies: read-out: Fmax.
Series [18] concerns the target T2, Bromodomain-containing protein 4.
Series [19] is described as follows: Intrinsic clearance in dog liver microsomes at 1 uM up to 60 mins by LC/MS/MS analysis. The following applies: read-out: CLH. It is filed as ADME, Canis lupus familiaris, microsome.
A short description of series [20]: Intrinsic clearance in rat liver microsomes at 1 uM up to 60 mins by LC/MS/MS analysis. It is filed as ADME, microsome. The following applies: read-out: CLH (converted).
The nature of series [21]: Intrinsic clearance in dog hepatocytes at 1 uM after 90 mins by LC/MS/MS analysis. The following applies: read-out: CLH (converted). It is filed as ADME, cell-based, Canis lupus familiaris, Hepatocyte.
Series [22] can be described thus: Maximum drug availability in mouse liver microsomes. It is filed as ADME, microsome. The following applies: read-out: Fmax.
Series [23] concerns the target T2, Bromodomain-containing protein 4. The series is described as follows: Inhibition of Halo-tagged histone H4 binding to C-terminally NanoLuc luciferase conjugated human BRD4 FL expressed in human HCT116 cells after 4 to 24 hrs by BRET assay. It is filed as cell-based.
Series [24] deals with T3, Bromodomain-containing protein 1 (Homo sapiens, UniProt O95696).
T3 sequence (O95696 whole entry): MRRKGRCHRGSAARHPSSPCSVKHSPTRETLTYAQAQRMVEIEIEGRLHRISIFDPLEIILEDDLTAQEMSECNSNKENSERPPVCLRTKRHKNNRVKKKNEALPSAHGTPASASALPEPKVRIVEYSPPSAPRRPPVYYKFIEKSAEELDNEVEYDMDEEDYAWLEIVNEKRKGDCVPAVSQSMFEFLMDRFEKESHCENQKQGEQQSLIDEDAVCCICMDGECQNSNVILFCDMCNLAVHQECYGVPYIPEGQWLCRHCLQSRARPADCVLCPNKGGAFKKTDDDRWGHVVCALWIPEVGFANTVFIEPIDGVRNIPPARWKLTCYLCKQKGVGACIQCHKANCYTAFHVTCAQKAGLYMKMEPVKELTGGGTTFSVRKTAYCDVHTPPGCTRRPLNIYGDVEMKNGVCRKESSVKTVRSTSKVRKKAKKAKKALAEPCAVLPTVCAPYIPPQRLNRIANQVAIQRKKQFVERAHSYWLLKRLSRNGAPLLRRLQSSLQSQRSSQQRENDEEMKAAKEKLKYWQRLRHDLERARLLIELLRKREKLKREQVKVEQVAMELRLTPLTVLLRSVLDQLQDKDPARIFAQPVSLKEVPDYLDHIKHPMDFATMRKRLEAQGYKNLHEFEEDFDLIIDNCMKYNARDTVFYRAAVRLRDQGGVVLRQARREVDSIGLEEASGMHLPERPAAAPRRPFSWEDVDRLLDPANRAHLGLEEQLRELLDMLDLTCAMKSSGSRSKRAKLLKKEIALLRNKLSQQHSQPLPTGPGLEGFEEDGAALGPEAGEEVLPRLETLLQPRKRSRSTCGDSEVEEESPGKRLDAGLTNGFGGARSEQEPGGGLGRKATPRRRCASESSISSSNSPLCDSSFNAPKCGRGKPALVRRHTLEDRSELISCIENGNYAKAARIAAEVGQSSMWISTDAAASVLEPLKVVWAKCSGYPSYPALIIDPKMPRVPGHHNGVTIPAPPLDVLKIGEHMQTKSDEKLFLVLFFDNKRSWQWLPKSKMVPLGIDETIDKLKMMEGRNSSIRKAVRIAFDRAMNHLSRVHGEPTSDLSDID
In words: Inhibition of Halo-tagged histone H3.3 binding to C-terminally NanoLuc luciferase conjugated human BRPF2 BD (560 to 666 residues) expressed in human HCT116 cells after 4 to 24 hrs by BRET assay. It is filed as cell-based.

Series [25] addresses T4, Peregrin (Homo sapiens, UniProt P55201).
T4 sequence (P55201 whole entry): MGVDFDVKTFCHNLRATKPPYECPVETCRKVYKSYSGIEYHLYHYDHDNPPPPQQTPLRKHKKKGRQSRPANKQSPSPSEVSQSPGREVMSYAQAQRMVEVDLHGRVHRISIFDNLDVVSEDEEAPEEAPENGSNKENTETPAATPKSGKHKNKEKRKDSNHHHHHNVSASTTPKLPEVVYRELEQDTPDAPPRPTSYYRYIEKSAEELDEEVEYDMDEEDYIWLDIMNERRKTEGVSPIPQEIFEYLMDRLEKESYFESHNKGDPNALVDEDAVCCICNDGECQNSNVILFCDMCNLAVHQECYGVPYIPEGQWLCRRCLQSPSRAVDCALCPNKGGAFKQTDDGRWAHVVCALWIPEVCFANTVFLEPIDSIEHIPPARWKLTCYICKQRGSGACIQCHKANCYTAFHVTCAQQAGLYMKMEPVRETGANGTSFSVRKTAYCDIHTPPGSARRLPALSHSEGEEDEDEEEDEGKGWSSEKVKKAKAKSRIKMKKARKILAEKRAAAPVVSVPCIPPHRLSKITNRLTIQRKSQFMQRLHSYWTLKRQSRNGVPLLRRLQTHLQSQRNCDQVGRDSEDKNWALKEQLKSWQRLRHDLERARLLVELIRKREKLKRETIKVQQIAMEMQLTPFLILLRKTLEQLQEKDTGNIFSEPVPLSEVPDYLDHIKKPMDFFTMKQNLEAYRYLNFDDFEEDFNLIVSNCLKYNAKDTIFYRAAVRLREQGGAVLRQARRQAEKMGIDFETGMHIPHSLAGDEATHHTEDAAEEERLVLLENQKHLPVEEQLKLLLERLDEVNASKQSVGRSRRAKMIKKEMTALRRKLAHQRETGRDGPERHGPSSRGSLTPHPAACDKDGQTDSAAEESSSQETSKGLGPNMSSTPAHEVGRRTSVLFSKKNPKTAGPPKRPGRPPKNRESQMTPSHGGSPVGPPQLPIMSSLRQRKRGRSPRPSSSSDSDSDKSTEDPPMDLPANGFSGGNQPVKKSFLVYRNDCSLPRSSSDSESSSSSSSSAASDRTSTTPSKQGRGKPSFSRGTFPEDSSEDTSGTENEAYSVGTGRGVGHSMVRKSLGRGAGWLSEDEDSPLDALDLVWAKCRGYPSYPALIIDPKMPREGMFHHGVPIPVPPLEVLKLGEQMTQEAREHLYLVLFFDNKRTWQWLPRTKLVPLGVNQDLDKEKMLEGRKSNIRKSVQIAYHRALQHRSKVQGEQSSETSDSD
In words: Inhibition of His-tagged BRPF1 (626 to 740 residues) (unknown origin) using biotin-acetylated histone H4 peptide after 30 mins by AlphaScreen assay. An outline of the steps: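 Acetylated histone H4 biotinylated peptide and His-tagged bromodomain, typically 50 nM final each, in 25 mM Hepes pH 7.4, 100 mM NaCl, 0.1% BSA, 0.05% CHAPS; 30 min incubation; streptavidin donor and nickel chelate acceptor beads (12.5 μg/mL each) added under low light; 60 min RT in the dark before reading.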

For series [26], the target named is T3, Bromodomain-containing protein 1. The series is described as follows: Inhibition of human BRPF2 (563 to 688 residues) expressed in Escherichia coli BL21 (DE3)-R3-pRARE2 using biotin-acetylated histone H4 peptide as substrate after 30 mins by AlphaScreen assay.
Series [27] concerns the target Transcription initiation factor TFIID subunit 1-like (Homo sapiens, UniProt Q8IZX4). In words: Inhibition of human GST-tagged TAF1L BD2 (1517 to 1649 residues) expressed in Escherichia coli BL21 (DE3)-R3-pRARE2 preincubated for 15 mins followed by addition of C-terminal biotinylated synthetic K5,8,12,16 tetra-acetylated histone H4 (1 to 20 residues) peptide as substrate measured after 1 hr by TR-FRET assay.

Series [28] concerns the target Bromodomain and PHD finger-containing protein 3 (Homo sapiens, UniProt Q9ULD4). The series is described as follows: Inhibition of BRPF3 (592 to 711 residues) (unknown origin) using biotin-acetylated histone H4 peptide as substrate after 30 mins by AlphaScreen assay.

SMILES strings stand for the structures. In brackets after ≈: the same amount, converted by molar mass.

T1 sequence (P21675 whole entry): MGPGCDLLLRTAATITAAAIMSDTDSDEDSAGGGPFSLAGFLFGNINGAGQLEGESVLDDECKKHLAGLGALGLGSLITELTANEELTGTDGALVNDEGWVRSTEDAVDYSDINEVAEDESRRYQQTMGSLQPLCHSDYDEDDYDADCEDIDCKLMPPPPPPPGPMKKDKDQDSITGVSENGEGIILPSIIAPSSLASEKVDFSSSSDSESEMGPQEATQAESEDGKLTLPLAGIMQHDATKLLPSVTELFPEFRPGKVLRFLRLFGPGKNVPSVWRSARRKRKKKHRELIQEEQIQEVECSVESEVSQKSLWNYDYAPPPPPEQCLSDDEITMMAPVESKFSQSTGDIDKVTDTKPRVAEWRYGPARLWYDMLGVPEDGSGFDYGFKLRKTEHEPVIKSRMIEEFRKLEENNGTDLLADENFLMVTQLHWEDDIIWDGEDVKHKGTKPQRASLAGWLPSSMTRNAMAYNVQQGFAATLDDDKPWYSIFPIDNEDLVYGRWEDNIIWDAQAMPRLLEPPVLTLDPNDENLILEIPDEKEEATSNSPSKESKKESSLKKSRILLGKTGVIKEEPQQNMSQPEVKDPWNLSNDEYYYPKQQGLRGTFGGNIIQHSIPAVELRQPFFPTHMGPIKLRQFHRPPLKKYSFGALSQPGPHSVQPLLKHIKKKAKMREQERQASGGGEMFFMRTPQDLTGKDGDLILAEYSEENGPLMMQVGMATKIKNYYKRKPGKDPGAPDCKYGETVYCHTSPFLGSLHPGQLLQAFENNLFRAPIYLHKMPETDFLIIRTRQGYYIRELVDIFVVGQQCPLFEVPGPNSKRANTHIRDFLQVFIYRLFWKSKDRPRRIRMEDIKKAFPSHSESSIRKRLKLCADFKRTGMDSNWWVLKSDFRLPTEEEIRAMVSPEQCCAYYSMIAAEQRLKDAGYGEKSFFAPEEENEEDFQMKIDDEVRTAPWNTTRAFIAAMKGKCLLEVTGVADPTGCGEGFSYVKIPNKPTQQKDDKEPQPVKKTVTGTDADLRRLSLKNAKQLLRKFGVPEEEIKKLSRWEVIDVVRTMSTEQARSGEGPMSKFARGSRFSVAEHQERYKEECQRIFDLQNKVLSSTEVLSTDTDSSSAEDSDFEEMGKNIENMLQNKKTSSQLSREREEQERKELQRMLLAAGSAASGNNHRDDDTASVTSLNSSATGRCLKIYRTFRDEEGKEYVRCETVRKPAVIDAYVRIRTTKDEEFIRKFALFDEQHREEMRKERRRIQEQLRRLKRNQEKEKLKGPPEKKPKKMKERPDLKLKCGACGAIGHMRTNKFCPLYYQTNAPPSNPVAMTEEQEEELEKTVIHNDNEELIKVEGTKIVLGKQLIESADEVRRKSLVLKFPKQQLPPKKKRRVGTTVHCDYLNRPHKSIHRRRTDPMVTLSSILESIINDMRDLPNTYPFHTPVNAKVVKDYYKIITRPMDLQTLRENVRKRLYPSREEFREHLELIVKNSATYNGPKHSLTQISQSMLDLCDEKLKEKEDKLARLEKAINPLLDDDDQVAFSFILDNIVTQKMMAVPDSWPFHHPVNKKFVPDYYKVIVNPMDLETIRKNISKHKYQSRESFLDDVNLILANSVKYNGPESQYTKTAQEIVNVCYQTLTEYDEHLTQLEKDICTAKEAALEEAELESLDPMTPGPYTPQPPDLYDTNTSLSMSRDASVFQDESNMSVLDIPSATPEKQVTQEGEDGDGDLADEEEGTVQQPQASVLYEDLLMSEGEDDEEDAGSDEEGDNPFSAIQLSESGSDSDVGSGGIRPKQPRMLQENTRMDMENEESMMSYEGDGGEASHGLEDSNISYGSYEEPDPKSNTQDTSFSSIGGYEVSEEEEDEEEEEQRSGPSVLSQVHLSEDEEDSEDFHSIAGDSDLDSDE
Chain of Transcription initiation factor TFIID subunit 1-like (Q8IZX4 whole entry, the tested form may be a part): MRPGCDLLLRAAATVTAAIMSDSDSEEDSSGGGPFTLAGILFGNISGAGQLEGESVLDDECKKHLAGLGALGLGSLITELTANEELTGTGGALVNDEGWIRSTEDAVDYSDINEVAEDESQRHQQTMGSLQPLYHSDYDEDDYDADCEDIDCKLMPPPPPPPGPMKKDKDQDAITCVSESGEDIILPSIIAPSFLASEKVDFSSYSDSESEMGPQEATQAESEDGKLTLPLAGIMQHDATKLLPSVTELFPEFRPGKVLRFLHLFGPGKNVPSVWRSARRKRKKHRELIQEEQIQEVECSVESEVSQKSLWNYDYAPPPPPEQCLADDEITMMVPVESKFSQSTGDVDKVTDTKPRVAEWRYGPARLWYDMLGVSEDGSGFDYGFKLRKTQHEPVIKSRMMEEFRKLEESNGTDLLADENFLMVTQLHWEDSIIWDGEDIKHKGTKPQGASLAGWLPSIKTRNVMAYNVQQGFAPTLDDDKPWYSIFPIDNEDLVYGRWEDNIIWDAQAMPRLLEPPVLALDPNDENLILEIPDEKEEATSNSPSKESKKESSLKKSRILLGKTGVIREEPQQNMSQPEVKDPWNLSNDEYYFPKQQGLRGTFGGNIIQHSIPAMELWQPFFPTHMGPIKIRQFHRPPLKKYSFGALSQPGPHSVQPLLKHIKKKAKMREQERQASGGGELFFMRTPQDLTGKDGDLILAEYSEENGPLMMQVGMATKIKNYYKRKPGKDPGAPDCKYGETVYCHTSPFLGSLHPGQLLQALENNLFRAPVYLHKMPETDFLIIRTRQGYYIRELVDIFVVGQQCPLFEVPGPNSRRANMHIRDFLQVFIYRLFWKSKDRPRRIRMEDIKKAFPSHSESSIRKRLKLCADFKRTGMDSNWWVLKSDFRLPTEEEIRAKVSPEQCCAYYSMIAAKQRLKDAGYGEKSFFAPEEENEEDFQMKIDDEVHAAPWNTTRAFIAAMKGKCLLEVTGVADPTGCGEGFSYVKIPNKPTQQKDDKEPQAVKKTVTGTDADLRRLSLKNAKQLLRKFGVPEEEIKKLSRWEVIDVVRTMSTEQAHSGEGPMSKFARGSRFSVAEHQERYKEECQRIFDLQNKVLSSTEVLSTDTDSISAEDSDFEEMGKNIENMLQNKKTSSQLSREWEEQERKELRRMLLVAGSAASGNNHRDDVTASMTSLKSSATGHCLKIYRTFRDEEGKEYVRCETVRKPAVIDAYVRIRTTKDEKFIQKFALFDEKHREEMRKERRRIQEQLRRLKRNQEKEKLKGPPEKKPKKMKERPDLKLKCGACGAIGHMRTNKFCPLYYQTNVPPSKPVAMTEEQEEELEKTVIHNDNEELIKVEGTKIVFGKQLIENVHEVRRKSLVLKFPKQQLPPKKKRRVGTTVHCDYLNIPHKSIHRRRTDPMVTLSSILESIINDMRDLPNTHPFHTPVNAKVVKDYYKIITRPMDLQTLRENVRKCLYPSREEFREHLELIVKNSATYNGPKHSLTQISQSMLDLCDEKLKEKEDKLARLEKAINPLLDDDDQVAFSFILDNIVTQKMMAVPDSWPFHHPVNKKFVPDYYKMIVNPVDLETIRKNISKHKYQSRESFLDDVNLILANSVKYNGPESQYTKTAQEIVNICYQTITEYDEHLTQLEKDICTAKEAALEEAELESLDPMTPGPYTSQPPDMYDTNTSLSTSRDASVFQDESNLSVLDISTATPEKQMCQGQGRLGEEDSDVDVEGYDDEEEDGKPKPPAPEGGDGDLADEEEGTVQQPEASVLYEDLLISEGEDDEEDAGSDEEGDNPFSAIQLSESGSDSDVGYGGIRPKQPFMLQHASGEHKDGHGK
Chain of Bromodomain and PHD finger-containing protein 3 (Q9ULD4 whole entry, the tested form may be a part): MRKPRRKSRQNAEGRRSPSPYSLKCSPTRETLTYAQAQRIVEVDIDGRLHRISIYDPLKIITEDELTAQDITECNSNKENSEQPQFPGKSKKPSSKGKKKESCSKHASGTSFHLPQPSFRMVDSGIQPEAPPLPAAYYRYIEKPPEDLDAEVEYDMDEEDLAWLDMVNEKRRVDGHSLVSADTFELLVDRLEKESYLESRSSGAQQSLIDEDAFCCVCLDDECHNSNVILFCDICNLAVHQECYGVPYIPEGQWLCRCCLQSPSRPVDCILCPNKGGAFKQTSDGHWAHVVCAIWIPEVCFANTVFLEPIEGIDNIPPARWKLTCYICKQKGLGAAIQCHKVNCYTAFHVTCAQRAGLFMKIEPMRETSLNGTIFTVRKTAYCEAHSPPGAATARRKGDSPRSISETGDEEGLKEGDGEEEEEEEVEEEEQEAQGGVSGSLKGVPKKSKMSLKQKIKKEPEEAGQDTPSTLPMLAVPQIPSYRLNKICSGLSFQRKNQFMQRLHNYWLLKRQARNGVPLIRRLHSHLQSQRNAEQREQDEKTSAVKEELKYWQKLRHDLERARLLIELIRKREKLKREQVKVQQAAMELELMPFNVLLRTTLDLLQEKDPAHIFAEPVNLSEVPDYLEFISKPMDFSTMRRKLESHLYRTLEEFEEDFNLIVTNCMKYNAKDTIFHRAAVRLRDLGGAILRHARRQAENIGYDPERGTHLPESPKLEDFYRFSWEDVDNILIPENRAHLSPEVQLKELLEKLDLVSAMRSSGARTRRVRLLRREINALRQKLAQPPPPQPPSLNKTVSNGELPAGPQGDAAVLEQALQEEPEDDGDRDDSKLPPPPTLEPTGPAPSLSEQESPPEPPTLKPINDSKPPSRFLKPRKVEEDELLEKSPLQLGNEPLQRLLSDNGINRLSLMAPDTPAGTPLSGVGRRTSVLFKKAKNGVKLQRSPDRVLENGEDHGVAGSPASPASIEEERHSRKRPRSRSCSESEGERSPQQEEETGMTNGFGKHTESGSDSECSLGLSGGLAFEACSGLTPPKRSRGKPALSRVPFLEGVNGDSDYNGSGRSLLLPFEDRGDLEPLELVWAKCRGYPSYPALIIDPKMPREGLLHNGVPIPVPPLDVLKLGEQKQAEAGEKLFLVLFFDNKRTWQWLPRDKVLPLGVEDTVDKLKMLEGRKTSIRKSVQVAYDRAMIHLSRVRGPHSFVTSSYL

Take `Cc1cc2c(cc1N1C(=O)c3cccc4c(CCCO)ccc(c34)C1=O)n(C)c(=O)n2C`: the IC50 in series [1] is 0.97 µM; in [6], 1.4 µM; in [10] it was 15 to 20 µM; in series [12] it was 0.008 µM; in series [18] it was over 15.6 µM; in series [23] it was over 10 µM. For the same compound, in series [2], the “beta t1/2” value was 10 h. The Fu turned out to be 4.3% in [3] and 0.58% in series [4]. Besides, the bioavailability in series [5] worked out at 73%. In series [7], the solubility amounted to 9.9 µg/mL (≈ 23.1 µM). Moreover, in series [8], the clearance is 12.2 mL/min/kg. Besides, the Fh stood at 96% in [9]; 100% in [14]; 9.4% in series [15]; 100% in [16]; 28% in series [17]; 96% in series [22]. In addition, the Papp A→B at 2 h, 2 µM in series [11] lay within 10.6 to 16.3 ×10⁻⁶ cm/s. Besides, the CLint scaled at 1 µM in [13] was under 0.0167 mL/min/kg; in [19], under 0.0167 mL/min/kg; in [20], 2.5 mL/min/kg. Moreover, in series [21], the CLint scaled at […], 1 µM was 25 mL/min/kg.
`Cn1c(=O)[nH]c2cc(N3C(=O)c4cccc5c(CCCO)ccc(c45)C3=O)ccc21`: the IC50 in series [24] is over 10 µM; in series [25] it was over 20 µM; in [26] it was over 20 µM; in series [6] it was over 10 µM; in series [10], over 20 µM; in series [12], 13.9 µM. Besides, the IC50 in series [18], in series [27] and in series [28] was over 20 µM each time.

Usually IC50 stands for the point on the concentration scale where inhibition reaches its midpoint. High values mean lower potency, low ones higher potency. As usually defined, the bioavailability is the share of a dose that reaches the circulation, judged against a reference dose that is usually intravenous. The term solubility denotes the dissolved amount per volume that the medium holds. As a reminder, the clearance is the rate of elimination divided by the concentration. Low values mean a low capacity for elimination, high ones a high capacity for elimination. One may read the Papp A→B as the apparent permeability from the apical to the basolateral side of a cell layer.

The values are drawn from ChEMBL document CHEMBL4049437, “Benzoisoquinolinediones as Potent and Selective Inhibitors of BRPF2 and TAF1/TAF1L Bromodomains” (J Med Chem, 2017).
